In article PMC10962649 (Journal of Food and Drug Analysis, 2024):
Marks after values point to notes of the source that are not given here.

Tests used:
[1] = target: MRP2 (Canis lupus familiaris, UniProt A0A8I3SCV5); experiment: MRP2 activity: intracellular accumulation of GSMF; assay type: cell-based; settings: MDCKII-WT cells
[2] = tested on: MDCKII-WT cells; experiment: MTT assay for cell viability, MDCKII-WT cells; assay type: cell-based, canine; settings: 150 μM, MDCKII-WT cells (data not shown)
Outline: (§1)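 MDCKII cells (wild-type or BCRP-overexpressing, from the Netherlands Cancer Institute) were grown in DMEM with 10% FBS and 1% penicillin-streptomycin-glutamine at 37 °C under 5% CO₂. Viability after exposure to test agents was measured by MTT assay, following a cited method with minor modification.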

[3] = target: T1, BCRP (Homo sapiens, UniProt Q9UNQ0); settings: concentrations of 12.5–100 μM; cited from earlier work
T1 sequence (Q9UNQ0 1-655): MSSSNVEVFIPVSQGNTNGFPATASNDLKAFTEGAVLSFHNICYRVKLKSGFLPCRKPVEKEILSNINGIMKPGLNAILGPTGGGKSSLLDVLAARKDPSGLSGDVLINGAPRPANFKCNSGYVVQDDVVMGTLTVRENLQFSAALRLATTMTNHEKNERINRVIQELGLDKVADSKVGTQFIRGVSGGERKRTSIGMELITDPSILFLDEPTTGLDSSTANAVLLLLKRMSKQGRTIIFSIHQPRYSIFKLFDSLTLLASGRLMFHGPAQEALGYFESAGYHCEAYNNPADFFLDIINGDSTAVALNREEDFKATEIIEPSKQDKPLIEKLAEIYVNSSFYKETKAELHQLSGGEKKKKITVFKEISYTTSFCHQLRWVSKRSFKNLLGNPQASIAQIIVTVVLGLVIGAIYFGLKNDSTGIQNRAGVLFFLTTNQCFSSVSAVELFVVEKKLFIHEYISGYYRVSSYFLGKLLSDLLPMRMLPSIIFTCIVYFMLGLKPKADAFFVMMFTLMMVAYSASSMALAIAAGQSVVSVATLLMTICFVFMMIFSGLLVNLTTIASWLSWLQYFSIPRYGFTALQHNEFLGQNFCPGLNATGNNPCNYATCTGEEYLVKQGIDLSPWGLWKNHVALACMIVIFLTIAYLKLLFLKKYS

[4] = tested on: MDCKII-BCRP cells; experiment: MTT assay for cell viability, MDCKII-BCRP cells; assay type: cell-based, canine; settings: 100 μM, MDCKII-BCRP cells (data not shown)
Outline: as §1

[5] = Pharmacokinetics of oral MTX in rats alone and coadministered with MOC; assay type: in vivo, Sprague–Dawley rats
Outline: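 Groups were dosed orally and in parallel: MTX 5.0 mg/kg with an equal volume of water (n = 6), or with decoction given 0.5 h earlier. Rats were fasted overnight. Tail-vein blood (0.5 mL) was drawn at 0.25–48 h, and serum MTX was measured by fluorescence polarization immunoassay using the kit calibration. AUC0-t was derived by noncompartmental analysis.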

[6] = Mortality of rats observed during the pharmacokinetic study; assay type: in vivo, Sprague–Dawley rats; settings: oral MTX 5.0 mg/kg alone or coadministered with MOC (three groups)
Outline: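 Male Sprague–Dawley rats (350–450 g) were fasted overnight with water allowed, and food was returned 3 h after dosing. They received oral MTX 5.0 mg/kg, given alone with water or 0.5 h after oral decoction at 2.0 or 4.0 g/kg. A fourth group got 2.0 g/kg thrice daily for 2 days before MTX. Deaths were noted over the 48-h sampling period.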

[7] = target: MRP2 (Homo sapiens, UniProt Q92887); assay type: cell-based; settings: MDCKII-MRP2 cells, 100 μM spiked in blank serum, Fig. 3(C)
[8] = 50 μM, MN/HK experiment, Fig. 3(B)

Sequence of MRP2 (Canis lupus familiaris, UniProt A0A8I3SCV5) (A0A8I3SCV5 1-1544): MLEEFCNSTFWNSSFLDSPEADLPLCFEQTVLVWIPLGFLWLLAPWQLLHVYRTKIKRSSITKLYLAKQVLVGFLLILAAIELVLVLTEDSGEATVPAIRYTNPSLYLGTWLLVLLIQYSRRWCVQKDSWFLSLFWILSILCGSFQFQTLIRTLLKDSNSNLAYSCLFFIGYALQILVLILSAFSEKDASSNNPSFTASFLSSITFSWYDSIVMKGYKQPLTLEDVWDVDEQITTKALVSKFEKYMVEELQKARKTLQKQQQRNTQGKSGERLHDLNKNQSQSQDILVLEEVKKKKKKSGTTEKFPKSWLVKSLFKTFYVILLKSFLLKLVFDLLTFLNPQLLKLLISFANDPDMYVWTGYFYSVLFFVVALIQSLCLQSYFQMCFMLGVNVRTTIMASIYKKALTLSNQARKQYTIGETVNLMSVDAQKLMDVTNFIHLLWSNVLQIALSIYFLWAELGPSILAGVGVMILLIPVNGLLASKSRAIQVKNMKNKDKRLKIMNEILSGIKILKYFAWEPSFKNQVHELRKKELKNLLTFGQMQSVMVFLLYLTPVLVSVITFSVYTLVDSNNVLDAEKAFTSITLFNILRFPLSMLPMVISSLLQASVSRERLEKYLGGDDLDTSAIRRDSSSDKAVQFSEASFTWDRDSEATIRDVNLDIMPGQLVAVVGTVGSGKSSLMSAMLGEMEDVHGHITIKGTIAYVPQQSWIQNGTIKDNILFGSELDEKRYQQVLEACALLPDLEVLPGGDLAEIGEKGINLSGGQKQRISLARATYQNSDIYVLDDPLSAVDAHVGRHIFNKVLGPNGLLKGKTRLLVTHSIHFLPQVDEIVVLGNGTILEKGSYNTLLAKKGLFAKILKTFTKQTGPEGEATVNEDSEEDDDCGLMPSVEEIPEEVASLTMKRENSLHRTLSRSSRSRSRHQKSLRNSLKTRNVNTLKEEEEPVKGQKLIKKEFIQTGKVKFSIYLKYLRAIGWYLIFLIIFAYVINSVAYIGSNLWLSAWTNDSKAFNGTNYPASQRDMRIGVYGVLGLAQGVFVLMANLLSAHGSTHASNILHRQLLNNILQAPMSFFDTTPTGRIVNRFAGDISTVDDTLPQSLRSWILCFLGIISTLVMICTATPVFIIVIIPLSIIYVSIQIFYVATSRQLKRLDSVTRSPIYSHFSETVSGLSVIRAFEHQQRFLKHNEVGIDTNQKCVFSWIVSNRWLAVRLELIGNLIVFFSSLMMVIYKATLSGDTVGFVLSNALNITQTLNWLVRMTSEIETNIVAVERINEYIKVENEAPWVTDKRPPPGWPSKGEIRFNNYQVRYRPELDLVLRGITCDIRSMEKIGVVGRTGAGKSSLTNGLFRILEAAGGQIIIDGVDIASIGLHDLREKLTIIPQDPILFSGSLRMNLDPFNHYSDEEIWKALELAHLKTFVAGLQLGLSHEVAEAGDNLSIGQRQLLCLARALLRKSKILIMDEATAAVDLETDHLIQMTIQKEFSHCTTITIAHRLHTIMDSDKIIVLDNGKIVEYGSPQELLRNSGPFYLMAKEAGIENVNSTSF
Sequence of MRP2 (Homo sapiens, UniProt Q92887) (Q92887 whole entry): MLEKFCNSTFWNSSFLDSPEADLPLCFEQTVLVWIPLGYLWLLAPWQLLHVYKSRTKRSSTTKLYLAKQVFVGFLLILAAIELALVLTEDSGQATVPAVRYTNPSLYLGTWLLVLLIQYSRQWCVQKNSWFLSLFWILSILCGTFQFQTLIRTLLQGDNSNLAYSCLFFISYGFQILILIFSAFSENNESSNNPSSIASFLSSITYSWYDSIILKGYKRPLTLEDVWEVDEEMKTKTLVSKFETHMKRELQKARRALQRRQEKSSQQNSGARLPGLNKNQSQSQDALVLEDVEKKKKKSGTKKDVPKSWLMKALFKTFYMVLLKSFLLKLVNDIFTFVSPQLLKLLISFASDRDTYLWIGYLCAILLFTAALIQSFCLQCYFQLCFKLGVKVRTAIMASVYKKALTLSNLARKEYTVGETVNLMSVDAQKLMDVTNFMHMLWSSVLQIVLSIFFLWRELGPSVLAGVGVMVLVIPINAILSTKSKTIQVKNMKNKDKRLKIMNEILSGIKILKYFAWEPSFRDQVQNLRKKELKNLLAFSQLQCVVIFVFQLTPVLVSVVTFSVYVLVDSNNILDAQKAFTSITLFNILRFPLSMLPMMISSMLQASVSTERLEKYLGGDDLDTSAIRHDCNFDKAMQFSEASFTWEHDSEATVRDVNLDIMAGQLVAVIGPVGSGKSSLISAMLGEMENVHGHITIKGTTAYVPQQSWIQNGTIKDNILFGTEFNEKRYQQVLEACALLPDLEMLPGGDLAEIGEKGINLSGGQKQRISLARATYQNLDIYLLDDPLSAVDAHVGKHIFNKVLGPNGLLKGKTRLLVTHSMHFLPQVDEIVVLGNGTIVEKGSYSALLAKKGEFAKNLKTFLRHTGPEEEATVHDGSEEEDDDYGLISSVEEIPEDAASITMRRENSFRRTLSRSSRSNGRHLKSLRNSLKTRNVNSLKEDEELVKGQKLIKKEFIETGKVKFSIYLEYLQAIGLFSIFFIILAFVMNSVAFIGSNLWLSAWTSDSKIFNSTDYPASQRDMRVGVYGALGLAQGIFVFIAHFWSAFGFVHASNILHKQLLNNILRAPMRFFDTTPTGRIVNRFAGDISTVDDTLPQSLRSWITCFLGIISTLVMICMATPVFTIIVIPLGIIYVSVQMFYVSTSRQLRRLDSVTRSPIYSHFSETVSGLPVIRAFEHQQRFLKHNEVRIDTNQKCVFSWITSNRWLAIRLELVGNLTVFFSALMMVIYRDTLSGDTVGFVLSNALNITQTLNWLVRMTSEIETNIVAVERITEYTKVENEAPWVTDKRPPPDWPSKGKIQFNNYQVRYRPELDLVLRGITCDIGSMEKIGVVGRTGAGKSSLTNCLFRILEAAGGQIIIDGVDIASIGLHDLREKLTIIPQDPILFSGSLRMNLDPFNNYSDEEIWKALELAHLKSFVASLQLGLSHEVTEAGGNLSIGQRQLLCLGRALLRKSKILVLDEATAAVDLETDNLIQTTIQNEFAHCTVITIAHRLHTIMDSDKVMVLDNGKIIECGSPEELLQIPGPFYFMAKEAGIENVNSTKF

| SMILES | Increase of intracellular accumulation of GSMF [1, 8] [%] | Effect on cell viability (MTT) [2] | Effect on BCRP [3] | Effect on cell viability (MTT) [4] | AUC0-t of MTX ([5]; oral MTX 5.0 mg/kg + water (MTX alone), n = 6, mean ± S.E.) | AUC0-t of MTX ([5]; oral MTX 5.0 mg/kg, MOC 2.0 g/kg thrice daily for 2 days, 7th dose 0.5 h before MTX, n = 5, mean ± S.E.) [μmol·min·mL^−^1] | AUC0-t of MTX ([5]; oral MTX 5.0 mg/kg, single dose MOC 2.0 g/kg 0.5 h before MTX, n = 6, mean ± S.E.) [μmol·min·mL^−^1] | AUC0-t of MTX ([5]; oral MTX 5.0 mg/kg, single dose MOC 4.0 g/kg 0.5 h before MTX, n = 6, mean ± S.E.) [μmol·min·mL^−^1] | Mortality of rats during the pharmacokinetic study [6] | Increase of intracellular accumulation of GSMF ([1]; 25 μM, MN/HK experiment, Fig. 3(B)) [%] | Increase of intracellular accumulation of GSMF [7] [%] | Increase of intracellular accumulation of GSMF ([1]; 50 μM, positive control in MOC experiment, Fig. 3(A)) [%] |
| --- | --- | --- | --- | --- | --- | --- | --- | --- | --- | --- | --- | --- |
| C=CCc1ccc(O)c(-c2cc(CC=C)ccc2O)c1 [MN, magnolol] | 137 | no toxic effects | significantly inhibited | no toxic effects | – | – | – | – | – | – | – | – |
| CN(Cc1cnc2nc(N)nc(N)c2n1)c1ccc(C(=O)N[C@@H](CCC(=O)O)C(=O)O)cc1 [MTX, Methotrexate] | – | – | – | – | 44.6 ± 5.0^a μmol·min·mL^−^1 | 250.2 ± 31.2 | 201.5 ± 39.2 | 206.8 ± 35.9 | all survived very well | – | – | – |
| C=CCc1ccc(O)c(-c2ccc(O)c(CC=C)c2)c1 [HK, honokiol] | 75 | no toxic effects | significantly inhibited | no toxic effects | – | – | – | – | – | 34 | – | – |
| CN(C)C(=O)CCSC(SCCC(=O)O)c1cccc(/C=C/c2ccc3ccc(Cl)cc3n2)c1 (centres unmarked) [MK 571, reference compound] | 331 | – | – | – | – | – | – | – | – | – | 72 | 203 |
